Test results: ChEMBL document CHEMBL1955829, “Synthesis and biological evaluation of 4β-sulphonamido and 4β-[(4'-sulphonamido)benzamide]podophyllotoxins as DNA topoisomerase-IIα and apoptosis inducing agents” (2012)
Active and inactive are the calls of the source. The rule behind the calls is not given here.

Experiments:
ZR-75-1 = assay: Growth inhibition of human ZR-75-1 cells after 48 hrs by sulforhodamine B assay; type: functional; conditions: ZR-75-1, 48 h
Summary of the method: (§1)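 Cells grown in DMEM with 10% FBS and 2 mM L-glutamine, plated at densities set by doubling time, and held 24 h before dosing. Exposure was 48 h to 0.1, 1, 10 and 100 µM in triplicate wells. Cells fixed with cold TCA (final 10%) 60 min at 4 °C and stained with 0.4% SRB 20 min. Bound dye eluted in 10 mM Tris base and read at 540 nm (690 nm reference). GI50 is the concentration giving 50% reduction in net protein gain versus control; values are the mean of three determinations.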

[1] = Growth inhibition of human DWD cells after 48 hrs by sulforhodamine B assay; type: functional; summary of the method: as §1
A2780 = assay: Growth inhibition of human A2780 cells after 48 hrs by sulforhodamine B assay; type: functional; conditions: A2780, 48 h; summary of the method: as §1
COLO 205 [2] = assay: Cytotoxicity against human COLO205 cells at 8 uM after 24 hrs by MTT assay; type: functional, cell-based
Summary of the method: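 Colo-205 cells plated at 10,000 per well, left overnight, then exposed 24 h at 2, 4 or 8 µM. MTT added for 2 h at 37 °C, formazan dissolved in extraction buffer, and optical density read at 570 nm against untreated cells.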

COLO 205 [3] = assay: Cell cycle arrest in human COLO205 cells assessed as accumulation at G1 phase at 4 uM after 24 hrs by FACS analysis (reference value: 60.89%); type: functional
Summary of the method: (§2)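 Colo-205 cells seeded at […] per 60 mm dish and treated 24 h at 4 µM; TSA arm used TSA at 4 µM for 12 h. Cells trypsinised, fixed in ice-cold 70% ethanol 30 min at 4 °C, RNase 1 mg/mL 30 min at 37 °C, then propidium iodide/citrate/Triton stain. DNA content of 20,000 events read by flow cytometry; phase percentages from histograms.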

COLO 205 [4] = assay: Cell cycle arrest in human COLO205 cells assessed as accumulation at S phase at 4 uM after 24 hrs by FACS analysis (reference value: 8.91%); type: functional; summary of the method: as §2
COLO 205 [5] = assay: Cell cycle arrest in human COLO205 cells assessed as accumulation at G2/M phase at 4 uM after 24 hrs by FACS analysis (reference value: 25.92%); type: functional; summary of the method: as §2
COLO 205 [6] = assay: Cell cycle arrest in human COLO205 cells assessed as accumulation at G0 phase at 4 uM after 24 hrs by FACS analysis in presence of HDAC inhibitor, trichostatin A (reference value: 4.06%); type: functional; summary of the method: as §2
COLO 205 [7] = assay: Cell cycle arrest in human COLO205 cells assessed as accumulation at S phase at 4 uM after 24 hrs by FACS analysis in presence of HDAC inhibitor, trichostatin A (reference value: 7.89%); type: functional; summary of the method: as §2
COLO 205 [8] = assay: Down regulation of topoisomerase 2alpha in human COLO205 cells at 4 uM after 24 hrs by Western blotting analysis; type: functional, cell-based
Summary of the method: (§3)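 Colo-205 cells treated 24 h at 4 µM and lysed in ice-cold RIPA with protease inhibitors and NaF. Protein measured by Bradford; 50 µg per lane run on 12% SDS-PAGE and transferred to PVDF. Membrane blocked 2 h, primary antibody (topo-IIα/β, p21, p16, pro-caspase-3, NF-kB p65) overnight at 4 °C, HRP secondary 1:2000 for 1 h, chemiluminescence detection; β-actin as loading control. Reduced procaspase-3 taken as caspase-3 activation.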

COLO 205 [9] = assay: Induction of apoptosis in human COLO205 cells assessed as increase in caspase 3 activation at 4 uM after 24 hrs by ELISA; type: functional, cell-based
COLO 205 [10] = assay: Induction of apoptosis in human COLO205 cells assessed as increase in caspase 3 activation at 4 uM after 24 hrs by Western blotting analysis; type: functional, cell-based; summary of the method: as §3
COLO 205 [11] = assay: Induction of apoptosis in human COLO205 cells assessed as down regulation of Bcl-2 at 4 uM after 24 hrs by ELISA; type: functional, cell-based
Summary of the method: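 Colo-205 cells treated 24 h at 4 µM, with etoposide and camptothecin as controls. Lysates added to Bcl2-antibody-coated wells, followed by a biotin-conjugated anti-human Bcl2 monoclonal antibody, in a Bcl2 ELISA.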

COLO 205 [12] = assay: Induction of apoptosis in human COLO205 cells assessed as up-regulation of NF-kappaB at 4 uM after 24 hrs by Western blotting analysis; type: functional, cell-based; summary of the method: as §3
COLO 205 [13] = assay: Down regulation of topoisomerase 2beta in human COLO205 cells at 4 uM after 24 hrs by Western blotting analysis; type: functional, cell-based; summary of the method: as §3
[14] = target: DNA topoisomerase 2-beta (Mus musculus) (UniProt Q64511); assay: Inhibition of topoisomerase 2beta in mouse embryonic fibroblasts after 1.5 hrs by comet assay; conditions: concentration not given here
DNA topoisomerase 2-beta (Mus musculus), sequence (Q64511 whole entry): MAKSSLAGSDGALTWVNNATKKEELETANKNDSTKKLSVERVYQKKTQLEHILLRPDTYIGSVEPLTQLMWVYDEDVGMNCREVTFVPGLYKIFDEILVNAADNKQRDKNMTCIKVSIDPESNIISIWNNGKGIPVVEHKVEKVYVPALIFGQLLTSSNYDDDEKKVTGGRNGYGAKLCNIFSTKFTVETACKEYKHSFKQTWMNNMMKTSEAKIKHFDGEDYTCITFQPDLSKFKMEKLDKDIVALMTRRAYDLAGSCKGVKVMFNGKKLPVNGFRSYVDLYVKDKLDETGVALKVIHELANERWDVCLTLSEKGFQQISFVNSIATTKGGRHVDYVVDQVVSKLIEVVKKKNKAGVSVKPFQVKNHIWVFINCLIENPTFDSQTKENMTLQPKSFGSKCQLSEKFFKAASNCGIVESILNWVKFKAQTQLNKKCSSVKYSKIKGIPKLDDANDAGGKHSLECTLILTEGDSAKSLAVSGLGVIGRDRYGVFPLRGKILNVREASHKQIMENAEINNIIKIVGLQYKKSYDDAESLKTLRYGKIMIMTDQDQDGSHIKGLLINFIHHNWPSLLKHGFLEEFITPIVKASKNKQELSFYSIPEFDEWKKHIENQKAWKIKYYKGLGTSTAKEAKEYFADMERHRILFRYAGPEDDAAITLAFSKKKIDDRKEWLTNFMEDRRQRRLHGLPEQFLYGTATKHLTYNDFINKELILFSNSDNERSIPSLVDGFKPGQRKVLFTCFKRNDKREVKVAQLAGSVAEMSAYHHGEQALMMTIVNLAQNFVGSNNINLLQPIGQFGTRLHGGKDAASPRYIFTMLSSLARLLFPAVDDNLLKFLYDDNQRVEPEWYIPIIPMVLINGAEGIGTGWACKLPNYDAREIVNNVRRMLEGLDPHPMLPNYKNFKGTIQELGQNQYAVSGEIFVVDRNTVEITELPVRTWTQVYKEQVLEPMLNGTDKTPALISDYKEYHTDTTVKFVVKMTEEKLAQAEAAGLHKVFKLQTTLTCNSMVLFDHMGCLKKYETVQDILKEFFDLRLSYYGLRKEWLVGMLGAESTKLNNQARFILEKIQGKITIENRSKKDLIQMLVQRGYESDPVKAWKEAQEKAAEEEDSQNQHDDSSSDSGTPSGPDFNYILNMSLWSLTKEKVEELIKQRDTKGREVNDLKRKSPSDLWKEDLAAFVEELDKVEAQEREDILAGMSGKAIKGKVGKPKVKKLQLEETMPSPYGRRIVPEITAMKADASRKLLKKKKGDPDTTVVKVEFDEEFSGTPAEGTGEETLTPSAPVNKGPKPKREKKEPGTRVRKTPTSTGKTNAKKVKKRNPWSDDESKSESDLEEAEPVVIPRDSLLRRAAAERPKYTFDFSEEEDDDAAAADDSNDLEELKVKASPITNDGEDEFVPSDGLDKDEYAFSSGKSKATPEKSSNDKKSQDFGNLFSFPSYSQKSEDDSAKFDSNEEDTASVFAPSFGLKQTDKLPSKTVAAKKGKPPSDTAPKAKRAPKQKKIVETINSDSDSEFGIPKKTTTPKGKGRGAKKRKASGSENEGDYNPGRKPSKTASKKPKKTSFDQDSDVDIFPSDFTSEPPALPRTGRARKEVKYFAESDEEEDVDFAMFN

SMILES: COC(=O)c1sccc1S(=O)(=O)N[C@@H]1c2cc3c(cc2[C@@H](c2cc(OC)c(OC)c(OC)c2)[C@H]2C(=O)OC[C@@H]21)OCO3
- GI50 (ZR-75-1): 60 nM
- GI50 [1]: 40 nM
- GI50 (A2780): 50 nM
- Activity (COLO 205 [2]): Active
- Activity (COLO 205 [3]): 27.43%
- Percentage of cells in S phase (COLO 205 [4]): 8.16%
- Percentage of cells in G2/M phase (COLO 205 [5]): 40.57%
- Activity (COLO 205 [6]): 57.43%
- Activity (COLO 205 [7]): 7.85%
- Activity (COLO 205 [8]): Active
- Activity (COLO 205 [9]): Active
- Activity (COLO 205 [10]): Active
- Activity (COLO 205 [11]): Active
- Activity (COLO 205 [12]): Active

SMILES: COc1cc([C@@H]2c3cc4c(cc3[C@@H](O[C@@H]3O[C@@H]5CO[C@@H](C)O[C@H]5[C@H](O)[C@H]3O)[C@H]3COC(=O)[C@H]23)OCO4)cc(OC)c1O [ETOPOSIDE]
- GI50 (ZR-75-1): 200 nM
- GI50 [1]: 620 nM
- GI50 (A2780): 1310 nM
- Activity (COLO 205 [2]): Active
- Activity (COLO 205 [3]): 12.82%
- Percentage of cells in S phase (COLO 205 [4]): 6.97%
- Percentage of cells in G2/M phase (COLO 205 [5]): 74.27%
- Activity (COLO 205 [6]): 56.29%
- Activity (COLO 205 [7]): 8.55%
- Activity (COLO 205 [13]): Active
- Activity (COLO 205 [9]): Active
- Activity (COLO 205 [10]): Active
- Activity (COLO 205 [11]): Active
- Activity (COLO 205 [12]): Active
- inhibition [14]: 100%
